These results are taken from ChEMBL document CHEMBL4020844, “Regio- and Stereospecific Synthesis of Oridonin D-Ring Aziridinated Analogues for the Treatment of Triple-Negative Breast Cancer via Mediated Irreversible Covalent Warheads” (J Med Chem, 2018).

SMILES strings stand for the structures. Activity calls are given as the source filed them. No cut-off for these calls is given here. Some results are limits rather than exact numbers.

Series [1] can be described thus: Antiproliferative activity against human LX2 cells by alamar blue assay. It counts as functional, cell-based. Particulars: LX-2. A general note: Alamar Blue is a resazurin reagent that responds to reducing activity.
Series [2] can be described thus: Potency index, ratio of oridonin IC50 to compound IC50 for human LX2 cells. It counts as functional.
Series [3] has as its system MDA-MB-231. Description: Antiproliferative activity against human MDA-MB-231 cells after 72 hrs by MTT assay. It counts as functional, cell-based. Put shortly:
(§1)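 MTT proliferation assay. Cells were seeded at 1 × 10^4 per well and exposed to DMSO or compound at 0.1, 0.33, 1.0, 3.3 and 10 μM for 72 h. MTT reagent was added, and OD at 560 nm was read after 1 h at 37°C. Each concentration was tested in quadruplicate wells.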
For orientation: Formazan colour is commonly taken as a measure of viable cells.

Series [4] concerns MCF7. As to the kind of experiment: Antiproliferative activity against human MCF7 cells after 72 hrs by MTT assay. In kind it is functional, cell-based. Put shortly:
as §1

Series [5] is described as follows: Glutathione reactivity in pH 7.4 deuterated phosphate buffer at 10 mg after 20 hrs in presence of 1.5 to 2 equiv of GSH by 1H NMR analysis.
The nature of series [6]: Drug level in pH 7.4 deuterated phosphate buffer treated with oridonin at 10 mg up to 10 mins in presence of 1.5 to 2 equiv of GSH by HRMS analysis.
The nature of series [7]: Drug level in pH 7.4 deuterated phosphate buffer treated with (2R,3'S,3a'R,3a1'R,6a'R,7'S,11'S,11a'S)-7',11'-Dihydroxy-5',5',8',8'-tetramethyldecahydro-2'H-spiro[aziridine-2,15'-[6a,11a]-(epoxymethano)[3,3a1]ethanophenanthro[1,10-de][1,3]dioxin]-14'-one at 10 mg after 5 hrs in presence of 1.5 to 2 equiv of GSH by HRMS analysis.
Series [8] can be described thus: Glutathione reactivity in pH 7.4 deuterated phosphate buffer assessed as reaction half life at 10 mg up to 24 hrs in presence of 1.5 to 2 equiv of GSH by 1H NMR analysis. It counts as physicochemical. Particulars: pH 7.4, 24 h.
Series [9] is described as follows: Glutathione reactivity in pH 7.4 deuterated phosphate buffer assessed as GSH adduct formation at 10 mg after 5 hrs in presence of 1.5 to 2 equiv of GSH by HRMS analysis.
The nature of series [10]: Stability in human microsomes. In kind it is ADME, Microsome.
A short description of series [11]: Stability in rat microsomes. In kind it is ADME, Microsome.
Series [12] can be described thus: Stability in mouse microsomes. In kind it is ADME, Microsome.
For series [13], the system named is Plasma. As to the kind of experiment: Stability in human plasma up to 5 hrs. It counts as ADME, cell-free.
Series [14] has as its system Plasma. Description: Stability in rat plasma up to 5 hrs. It counts as ADME, cell-free.
For series [15], the system named is Plasma. Description: Stability in mouse plasma up to 5 hrs. In kind it is ADME, cell-free.
The nature of series [16]: Glutathione reactivity in pH 7.4 deuterated phosphate buffer assessed as reaction half life at 10 mg up to 10 mins in presence of 1.5 to 2 equiv of GSH by 1H NMR analysis. In kind it is physicochemical.
Series [17] can be described thus: Glutathione reactivity in pH 7.4 deuterated phosphate buffer assessed as GSH adduct formation at 10 mg up to 10 mins in presence of 1.5 to 2 equiv of GSH by HRMS analysis.
The nature of series [18]: Toxicity in ip dosed ddYS mouse implanted with mouse ehrlich carcinoma cells administered once daily for 7 consecutive days measured for 40 days. It counts as organism-based. Particulars: in vivo.
Series [19] deals with MDA-MB-231. Description: Antitumor activity against human MDA-MB-231 cells xenografted in nude mouse assessed as tumor growth inhibition at 10 mg/kg, ip daily for 10 days. In kind it is functional, organism-based. Put shortly: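 Orthotopic model: female nude mice, 6–8 weeks old. MDA-MB-231 cells (1.0 × 10^6 in PBS) were injected into the no. 3 mammary fat pad, and mice were randomized into 4 groups. Once tumors reached 80–100 mm3, mice received 10 or 15 mg/kg daily by intraperitoneal injection in DMSO vehicle. Tumor volume (0.5 × L × W2) and body weight were measured daily. Mean ± SEM.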

The nature of series [20]: Drug level in pH 7.4 deuterated phosphate buffer treated with (2R,3'S,3a'R,3a1'R,6a'R,7'S,11'S,11a'S)-1-Acryloyl-7',11'-dihydroxy-5',5',8',8'-tetramethyldecahydro-2'H-spiro[aziridine-2,15'-[6a,11a](epoxymethano)[3,3a1]ethanophenanthro[1,10-de][1,3]-dioxin]-14'-one at 10 mg after 1 hr in presence of 1.5 to 2 equiv of GSH by HRMS analysis.

Turning to `C=C1C(=O)[C@]23[C@H](O)[C@H]1CC[C@H]2[C@]12C=CCC(C)(C)[C@H]1[C@H](O)[C@]3(O)OC2`, the IC50 in [1] was 0.49 µM. For the same compound, the “Ratio IC50” value in series [2] worked out at 10.
Consider `C=CCNc1nc2c(s1)CC(C)(C)[C@H]1[C@H](O)[C@]3(O)OC[C@@]21[C@@H]1CC[C@@H]2[C@@H](O)[C@@]13C(=O)C21CN1` (some centres undefined), for which the outcome in [3] and in [4] was Active.
For the compound `O=C(O)C1CN1` (centres undefined), in series [5], the Drug metabolism entry is listed as “Metabolite detected”.
In the case of `CCC(=O)N1CC12C(=O)[C@@]13[C@@H]4OC(C)(C)O[C@@]15OC[C@@]1([C@H]([C@@H]5O)C(C)(C)CC[C@@H]1O)[C@@H]3CC[C@H]42` (some centres undefined), the result in series [3] and in series [4] was inactive.
`CC1(C)CC[C@H](O)[C@]23CO[C@@](O)([C@@H](O)[C@H]12)[C@]12C(=O)C(CSCC(NC(=O)CC[C@H](N)C(=O)O)C(=O)NCC(=O)O)[C@H](CC[C@@H]31)[C@H]2O` (some centres undefined): the Drug metabolism result in series [6] is reported as “Metabolite detected”.
`CC1(C)O[C@@H]2[C@H]3CC[C@H]4[C@@]56CO[C@@](O1)([C@@H](O)[C@@H]5C(C)(C)CC[C@@H]6O)[C@@]24C(=O)C3(N)CSCC(NC(=O)CC[C@H](N)C(=O)O)C(=O)NCC(=O)O` (some centres undefined): in series [7], the Drug metabolism entry was “Metabolite detected”.
For the compound `CC1(C)O[C@@H]2[C@H]3CC[C@H]4[C@@]56CO[C@@](O1)([C@@H](O)[C@@H]5C(C)(C)CC[C@@H]6O)[C@@]24C(=O)C31CN1` (some centres undefined), the t1/2 in series [8] was in the range of 4 to 6 h. Also, in [9], the Drug metabolism entry is on record as “Metabolite detected”. Besides, the Stability entry in series [10], in series [11], in [12], in [13], in series [14] and in [15] was “Stable” each time.
As for `C=C1C(=O)[C@]23[C@H](OC(=O)[C@H](C)N)[C@H]1CC[C@H]2[C@@]12CO[C@@]3(O)[C@@H](O)[C@@H]1C(C)(C)CC[C@@H]2O.O=C(O)C(F)(F)F`, the Drug metabolism result in series [16] (in vitro, pH 7.4, 10 min) is given as “Metabolite_Detected”.
As to `C=CCNc1nc2c(s1)CC(C)(C)[C@H]1[C@H](O)[C@]3(O)OC[C@@]21[C@@H]1CC[C@@H]2[C@@H](O)[C@@]13C(=O)C21CN1C(=O)OCC1c2ccccc2-c2ccccc21` (some centres undefined), the outcome in series [3] and in series [4] was Active.
For `C=C1C(=O)[C@@]23[C@@H]4OC(C)(C)O[C@@]25OC[C@@]2([C@H]([C@@H]5O)C(C)(C)CC[C@@H]2O)[C@@H]3CC[C@@H]14`, the t1/2 in series [16] (gsh, pH 7.4, 10 min) is on record as less than 1 min.
On to `C=C1C(=O)[C@]23[C@H](O)[C@H]1CC[C@H]2[C@@]12CO[C@]3(O)[C@@H](O)[C@@H]1C(C)(C)CC[C@@H]2O` [ORIDONIN], for which the half-life in [16] (deuterated phosphate buffer with glutathione (GSH), pH 7.4) is less than 1 min. In addition, in [17], the Drug metabolism entry is given as “Metabolite detected”. Also, the LD50 at 960 h in series [18] came out at 37.5 mg/kg. The Stability entry in series [10], in [11], in series [12], in series [13], in series [14] and in series [15] was “Stable” in each case. Also, the IC50 in [3] (MDA-MB-231, 72 h) amounted to 29.4 µM; in series [4] (MCF7, 72 h) it was 6.72 µM. The TGI result in [19] was “Active”.
For `CC1(C)O[C@@H]2[C@H]3CC[C@H]4[C@@]56CO[C@@](O1)([C@@H](O)[C@@H]5C(C)(C)CC[C@@H]6O)[C@@]24C(=O)C31CN1C(=O)CCSC[C@H](NC(=O)CC[C@H](N)C(=O)O)C(=O)NCC(=O)O` (some centres undefined), the Drug metabolism entry in series [20] is “Metabolite detected”.

As usually defined, the IC50 is the concentration that gives 50% inhibition. What is called half-life is the time in which the quantity being followed falls by half. By LD50 is commonly meant the dose expected to kill half of the subjects tested. Higher therefore signals lower toxicity.
